Results reported in ChEMBL document CHEMBL1135398, “Methanocarba modification of uracil and adenine nucleotides: high potency of Northern ring conformation at P2Y1, P2Y2, P2Y4, and P2Y11 but not P2Y6 receptors” (J Med Chem, 2002).
Blank lines part the entries; values can stand above or below the compound they belong to. The source made the active and inactive calls. The rule behind the calls is not given here.

Tests used:
Format in all cases: functional
P2Y purinoceptor 1 [1] = molecular target: P2Y purinoceptor 1 (Homo sapiens, UniProt P47900); assay: Measure of Agonist Potency at human P2Y purinoceptor 1 (hP2Y1) stably expressed in […] astrocytoma cell
Outline: (§1)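 1321N1 cells stably expressing the human receptor were labelled overnight with 1 μCi [³H]myo-inositol per well in inositol-free DMEM. [³H]inositol phosphate formation was then measured over 10 min at 37 °C with 10 mM LiCl. EC50 came from a four-parameter logistic fit of full concentration-effect curves, averaged over 3–8 independent curves.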

P2Y purinoceptor 1 [2] = molecular target: P2Y purinoceptor 1 (Meleagris gallopavo, UniProt P49652); assay: Measure of Agonist Potency at turkey Purinoceptor P2Y1 stably expressed in 131N1 astrocytoma cell
[3] = molecular target: T1, P2Y purinoceptor 11 (Homo sapiens) (UniProt Q96G91); assay: Measure of Agonist Potency at human P2Y purinoceptor 11 (hP2Y11) stably expressed in […] astrocytoma cell at 10 uM; NE means no effect at 100 uM
T1 sequence (whole entry): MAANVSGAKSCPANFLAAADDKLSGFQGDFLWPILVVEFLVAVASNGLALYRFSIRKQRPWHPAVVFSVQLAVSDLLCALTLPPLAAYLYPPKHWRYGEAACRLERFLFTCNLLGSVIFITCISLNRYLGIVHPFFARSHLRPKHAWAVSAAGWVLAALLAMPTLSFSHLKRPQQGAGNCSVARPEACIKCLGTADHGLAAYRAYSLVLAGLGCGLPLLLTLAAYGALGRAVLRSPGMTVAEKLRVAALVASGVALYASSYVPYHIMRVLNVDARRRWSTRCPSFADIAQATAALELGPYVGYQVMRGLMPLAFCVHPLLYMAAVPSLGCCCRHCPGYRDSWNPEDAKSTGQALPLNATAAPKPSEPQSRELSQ

P2Y purinoceptor 4 [4] = molecular target: T2, P2Y purinoceptor 4 (Homo sapiens, UniProt P51582); assay: Measure of Agonist Potency at human P2Y purinoceptor 4 (hP2Y4) stably expressed in […] astrocytoma cell; NE means no effect at 100 uM; outline: as §1
[5] = molecular target: P2Y purinoceptor 1 (Meleagris gallopavo) (UniProt P49652); assay: Measure of Agonist Potency at turkey Purinoceptor P2Y1 stably expressed in […] astrocytoma cell; NE means no effect at 100 uM
[6] = molecular target: T1, P2Y purinoceptor 11 (Homo sapiens); assay: Measure of Agonist Potency at human P2Y purinoceptor 11 (hP2Y11) stably expressed in […] astrocytoma cell at 10 uM
P2Y purinoceptor 4 [7] = molecular target: T2, P2Y purinoceptor 4; assay: Measure of % Agonist Potency at human P2Y purinoceptor 4 (hP2Y4) stably expressed in […] astrocytoma cell at 10 uM
P2Y purinoceptor 2 = P2Y purinoceptor 2 (Homo sapiens, UniProt P41231); assay: Measure of Agonist Potency at human P2Y purinoceptor 2 (hP2Y2) stably expressed in […] astrocytoma cell; outline: as §1
P2Y purinoceptor 6 [8] = molecular target: T3, P2Y purinoceptor 6 (Homo sapiens, UniProt Q15077); assay: Measure of Agonist Potency at human P2Y purinoceptor 6 (hP2Y6) stably expressed in […] astrocytoma cell; NE means no effect at 100 uM; outline: as §1
P2Y purinoceptor 4 [9] = molecular target: T2, P2Y purinoceptor 4; assay: Measure of Agonist Potency at human P2Y purinoceptor 4 (hP2Y4) stably expressed in 131N1 astrocytoma cell; outline: as §1
P2Y purinoceptor 6 [10] = molecular target: T3, P2Y purinoceptor 6; assay: Measure of Agonist Potency at human P2Y purinoceptor 6 (hP2Y6) stably expressed in 131N1 astrocytoma cell
Outline: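 Human P2Y6 stably expressed in 1321N1 astrocytoma cells; cells labelled overnight with 1 μCi/well [³H]myo-inositol in inositol-free DMEM. [³H]inositol phosphate formation measured next day over 10 min at 37 °C with 10 mM LiCl. Full concentration-effect curves fitted by four-parameter logistic equation; EC50 averaged from 3–8 independent curves (mean ± SE).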

T3 sequence (Q15077 whole entry): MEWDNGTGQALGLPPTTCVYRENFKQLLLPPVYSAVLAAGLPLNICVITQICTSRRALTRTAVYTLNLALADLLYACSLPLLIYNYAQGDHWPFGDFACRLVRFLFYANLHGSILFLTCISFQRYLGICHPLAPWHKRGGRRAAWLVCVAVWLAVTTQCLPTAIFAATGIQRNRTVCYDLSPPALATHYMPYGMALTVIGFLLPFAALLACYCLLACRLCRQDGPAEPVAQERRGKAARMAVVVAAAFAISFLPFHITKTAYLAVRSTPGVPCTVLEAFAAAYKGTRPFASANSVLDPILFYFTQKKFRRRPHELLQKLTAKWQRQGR
T2 sequence (P51582 whole entry): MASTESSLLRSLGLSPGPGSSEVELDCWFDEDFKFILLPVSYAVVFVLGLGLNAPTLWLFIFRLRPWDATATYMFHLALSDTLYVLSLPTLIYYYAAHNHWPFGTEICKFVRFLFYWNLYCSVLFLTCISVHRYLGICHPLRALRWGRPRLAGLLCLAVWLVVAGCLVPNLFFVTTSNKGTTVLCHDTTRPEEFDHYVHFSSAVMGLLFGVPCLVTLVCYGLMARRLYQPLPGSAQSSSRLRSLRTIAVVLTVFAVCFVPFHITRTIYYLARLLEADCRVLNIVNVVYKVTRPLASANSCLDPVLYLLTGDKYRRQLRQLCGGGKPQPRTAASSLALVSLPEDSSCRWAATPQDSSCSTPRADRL
Chain of P2Y purinoceptor 1 (Meleagris gallopavo, UniProt P49652) (P49652 whole entry): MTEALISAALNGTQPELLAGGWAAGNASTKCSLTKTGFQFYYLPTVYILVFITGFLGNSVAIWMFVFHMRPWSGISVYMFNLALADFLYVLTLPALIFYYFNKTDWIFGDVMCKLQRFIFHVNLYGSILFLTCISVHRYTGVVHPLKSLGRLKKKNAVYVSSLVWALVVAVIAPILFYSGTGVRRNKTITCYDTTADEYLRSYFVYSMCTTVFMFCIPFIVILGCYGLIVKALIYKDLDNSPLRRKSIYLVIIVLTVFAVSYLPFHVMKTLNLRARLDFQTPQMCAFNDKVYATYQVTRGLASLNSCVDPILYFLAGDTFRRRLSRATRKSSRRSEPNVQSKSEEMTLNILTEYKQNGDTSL
Chain of P2Y purinoceptor 1 (Meleagris gallopavo) (P49652 whole entry): as above
Chain of P2Y purinoceptor 2 (P41231 whole entry): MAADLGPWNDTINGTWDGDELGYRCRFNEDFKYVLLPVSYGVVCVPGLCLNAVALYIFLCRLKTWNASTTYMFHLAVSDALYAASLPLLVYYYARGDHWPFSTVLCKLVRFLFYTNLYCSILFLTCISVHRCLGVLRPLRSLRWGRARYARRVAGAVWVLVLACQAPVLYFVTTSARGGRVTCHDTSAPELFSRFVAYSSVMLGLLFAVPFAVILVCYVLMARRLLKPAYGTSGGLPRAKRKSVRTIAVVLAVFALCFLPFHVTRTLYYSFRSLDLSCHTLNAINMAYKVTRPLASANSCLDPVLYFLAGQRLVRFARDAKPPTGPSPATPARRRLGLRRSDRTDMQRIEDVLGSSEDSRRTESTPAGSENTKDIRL
Chain of P2Y purinoceptor 1 (Homo sapiens, UniProt P47900) (P47900 whole entry): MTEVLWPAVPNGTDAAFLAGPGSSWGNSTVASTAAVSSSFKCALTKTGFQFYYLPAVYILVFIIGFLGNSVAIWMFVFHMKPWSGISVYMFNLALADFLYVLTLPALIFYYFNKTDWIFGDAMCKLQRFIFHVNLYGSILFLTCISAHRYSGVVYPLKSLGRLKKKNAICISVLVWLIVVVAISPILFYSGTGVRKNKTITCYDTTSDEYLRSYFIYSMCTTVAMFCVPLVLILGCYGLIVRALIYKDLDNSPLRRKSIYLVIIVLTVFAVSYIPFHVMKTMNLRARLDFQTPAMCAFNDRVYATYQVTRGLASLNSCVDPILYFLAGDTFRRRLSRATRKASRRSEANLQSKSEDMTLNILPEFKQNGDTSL

EC50 (P2Y purinoceptor 1 [1]): 1500 nM
EC50 (P2Y purinoceptor 1 [2]): 2800 nM
SMILES: Nc1ncnc2c1ncn2[C@@H]1O[C@H](COP(=O)(O)O)[C@@H](O)[C@H]1O (stereo in doubt; form 3) [ADENOSINE PHOSPHATE]

NE [3]: inactive
NE (P2Y purinoceptor 4 [4]): inactive
SMILES: Nc1ncnc2c1ncn2[C@@H]1O[C@H](COP(=O)(O)O)[C@@H](O)[C@H]1O (stereo in doubt; form 4)

NE [5]: inactive
SMILES: Nc1ncnc2c1ncn2[C@@H]1O[C@H](COP(=O)(O)O)[C@@H](O)[C@H]1O (stereo in doubt; form 1)

Activity [6]: 34.5%
Activity (P2Y purinoceptor 4 [7]): 32%
EC50 (P2Y purinoceptor 1 [2]): 14 nM
EC50 (P2Y purinoceptor 2): 91 nM
SMILES: Nc1ncnc2c1ncn2[C@H]1[C@H](O)[C@H](O)[C@]2(COP(=O)(O)OP(=O)(O)OP(=O)(O)O)C[C@H]12 (stereo in doubt; form 1)

NE [5]: inactive
SMILES: Nc1ncnc2c1ncn2[C@@H]1O[C@H](COP(=O)(O)O)[C@@H](O)[C@H]1O (stereo in doubt; form 2)

EC50 (P2Y purinoceptor 1 [1]): 7200 nM
EC50 (P2Y purinoceptor 1 [2]): 3500 nM
SMILES: Nc1ncnc2c1ncn2[C@@H]1O[C@H](COP(=O)(O)O)[C@@H](O)[C@H]1O (stereo in doubt; form 4) [ADENOSINE PHOSPHATE]

Agonist effect (P2Y purinoceptor 6 [8]): inactive
SMILES: O=c1ccn(C2C(O)C(O)C3(COP(=O)(O)OP(=O)(O)O)CC23)c(=O)[nH]1 (stereo unspecified)

Agonist effect (P2Y purinoceptor 6 [8]): inactive
NE [3]: inactive
EC50 (P2Y purinoceptor 2): 15.9 nM
EC50 (P2Y purinoceptor 4 [9]): 85 nM
SMILES: O=c1ccn([C@H]2[C@H](O)[C@H](O)[C@]3(COP(=O)(O)OP(=O)(O)OP(=O)(O)O)C[C@H]23)c(=O)[nH]1 (stereo in doubt; form 2) [N-METHANOCARBA-UTP]

Agonist effect (P2Y purinoceptor 6 [8]): inactive
SMILES: O=c1ccn(C2O[C@H](COP(=O)(O)O)[C@@H](O)[C@@H]2O)c(=O)[nH]1 (stereo partly specified)

EC50 (P2Y purinoceptor 6 [10]): 15 nM
SMILES: O=c1ccn([C@@H]2O[C@H](COP(=O)(O)OP(=O)(O)O)[C@@H](O)[C@H]2O)c(=O)[nH]1 [URIDINE_DIPHOSPHATE]

Agonist effect (P2Y purinoceptor 6 [8]): inactive
SMILES: O=c1ccn(C2C(O)C(O)C3(COP(=O)(O)O)CC23)c(=O)[nH]1 (stereo unspecified)

NE [5]: inactive
SMILES: Nc1ncnc2c1ncn2[C@@]12C[C@H]1[C@H](COP(=O)(O)O)[C@@H](O)[C@H]2O
